Data set [1] has as its target Phosphatidylinositol 4,5-bisphosphate 3-kinase catalytic subunit alpha isoform (Homo sapiens, UniProt P42336). Nature of the data set: Inhibition of alexa fluor 647-labeled kinase tracer 314 binding to recombinant N-terminal His6-tagged p110alpha (unknown origin) by TR-FRET assay. In a few lines: (§1)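 LanthaScreen TR-FRET displacement of tracer from the ATP-binding site of recombinant kinase. 10-point 1:4 serial dilution with each concentration in duplicate. IC50 converted to Ki using a factor of 2.05 for mTOR and 9.84 for p110α. Reported as mean ± SD.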

Data set [2] deals with mTORC1 (Homo sapiens, UniProt P42345). Nature of the data set: Inhibition of mTORC1 in human A2058 cells assessed as reduction in S6 ribosomal protein phosphorylation at Ser235/236 residues incubated for 1 hr by Western blot analysis. It is filed as cell-based. The method, boiled down:
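A2058 melanoma cells; phospho-S6 (Ser235/236) used as the mTORC1 readout. IC50 from a 7-point 1:2 serial dilution, each concentration in triplicate. Reported as mean ± SD.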

The target of data set [3] is Serine/threonine-protein kinase mTOR (Homo sapiens, UniProt P42345). Nature of the data set: Inhibition of alexa fluor 647-labeled kinase tracer 314 binding to recombinant N-terminal GST-fused mTOR (1360 to 2549 residues) (unknown origin) by TR-FRET assay. In a few lines: as §1
The nature of data set [4]: Inhibition of mTORC2 in human A2058 cells assessed as reduction in PKB phosphorylation at S473 residue incubated for 1 hr by Western blot analysis. It is filed as cell-based. As to conditions: A2058, 1 h. The method, boiled down:
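A2058 melanoma cells were used. mTORC1 activity was read as phospho-S6 ribosomal protein (Ser235/236), and mTORC2 activity as phospho-PKB/Akt (Ser473). IC50 came from a 7-point 1:2 serial dilution, with each concentration measured in triplicate. Data are reported as mean ± SD.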

For data set [5], the target named is T1, MDR1 (P-gp, ABCB1) (Homo sapiens, UniProt P08183). Nature of the data set: Substrate activity at human MDR1 expressed in MDCK cells assessed as apparent permeability at 1 uM by UPLS-MS/MS analysis. It is filed as ADME, cell-based. In a few lines:
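TransWell assay in CRISPR-Cas9 MDCK cells expressing human MDR1 with endogenous canine MDR1 knocked out (MDCK-hMDR1^cMDR1-ko), grown on filters; apparent permeability measured apical to basolateral.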

Data set [6] addresses T1, MDR1 (P-gp, ABCB1). Nature of the data set: Substrate activity at human MDR1 expressed in MDCK cells assessed as efflux ratio of apparent permeability across basolateral to apical side over apical to basolateral side at 1 uM by UPLS-MS/MS analysis. It is filed as ADME, cell-based.
Data set [7] addresses T2, CYP1A1 (Homo sapiens, UniProt P04798).
T2 sequence (P04798 whole entry): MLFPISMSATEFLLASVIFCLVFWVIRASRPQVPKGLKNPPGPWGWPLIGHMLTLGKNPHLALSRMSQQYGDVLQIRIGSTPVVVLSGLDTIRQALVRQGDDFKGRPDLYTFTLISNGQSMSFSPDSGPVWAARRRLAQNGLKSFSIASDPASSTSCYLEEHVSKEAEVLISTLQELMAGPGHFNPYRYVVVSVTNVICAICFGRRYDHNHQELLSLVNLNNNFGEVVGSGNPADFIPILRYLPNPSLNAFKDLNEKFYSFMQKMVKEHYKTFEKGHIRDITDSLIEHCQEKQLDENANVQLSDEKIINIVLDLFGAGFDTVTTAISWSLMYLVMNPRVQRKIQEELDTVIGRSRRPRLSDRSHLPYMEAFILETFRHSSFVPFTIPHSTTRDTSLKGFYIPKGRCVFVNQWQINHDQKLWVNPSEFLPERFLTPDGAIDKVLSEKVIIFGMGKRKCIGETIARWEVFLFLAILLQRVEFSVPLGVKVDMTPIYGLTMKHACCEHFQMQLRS
Nature of the data set: Stability of compound assessed as recombinant human CYP1A1 expressed in baculovirus infected insect cells mediated compound metabolism by measuring parent compound remaining at 1 uM preincubated with NADP+ regenerating system for 10 mins followed by enzyme addition and measured after 60 mins by LC-MS analysis. It is filed as ADME. The note with it: time 70 min, read-out: Stabilty. In a few lines:
(§2)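 Individual human recombinant CYP isoenzymes; percentage of parent compound remaining after 60 min incubation.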

For data set [8], the target named is T3, CYP1A2 (Homo sapiens, UniProt P05177).
T3 sequence (P05177 whole entry): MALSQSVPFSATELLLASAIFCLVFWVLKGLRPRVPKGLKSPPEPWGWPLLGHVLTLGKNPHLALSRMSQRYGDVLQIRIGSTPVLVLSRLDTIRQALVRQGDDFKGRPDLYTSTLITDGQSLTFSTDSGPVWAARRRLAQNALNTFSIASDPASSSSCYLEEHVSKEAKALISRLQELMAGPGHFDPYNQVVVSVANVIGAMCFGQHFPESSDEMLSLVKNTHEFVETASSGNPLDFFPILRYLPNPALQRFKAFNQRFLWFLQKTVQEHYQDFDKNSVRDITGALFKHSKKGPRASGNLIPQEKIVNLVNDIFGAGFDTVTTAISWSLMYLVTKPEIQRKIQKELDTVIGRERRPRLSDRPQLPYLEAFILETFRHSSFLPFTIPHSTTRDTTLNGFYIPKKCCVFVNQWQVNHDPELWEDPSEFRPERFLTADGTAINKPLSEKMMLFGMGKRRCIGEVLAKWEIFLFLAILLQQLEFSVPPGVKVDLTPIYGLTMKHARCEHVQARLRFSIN
Nature of the data set: Stability of compound assessed as recombinant human CYP1A2 expressed in baculovirus infected insect cells mediated compound metabolism by measuring parent compound remaining at 1 uM preincubated with NADP+ regenerating system for 10 mins followed by enzyme addition and measured after 60 mins by LC-MS analysis. As to conditions: time 70 min, read-out: Stabilty. It is filed as ADME. The method, boiled down: as §2

Where only a bound is given, the exact number is not on record here.

T1 sequence (P08183 whole entry): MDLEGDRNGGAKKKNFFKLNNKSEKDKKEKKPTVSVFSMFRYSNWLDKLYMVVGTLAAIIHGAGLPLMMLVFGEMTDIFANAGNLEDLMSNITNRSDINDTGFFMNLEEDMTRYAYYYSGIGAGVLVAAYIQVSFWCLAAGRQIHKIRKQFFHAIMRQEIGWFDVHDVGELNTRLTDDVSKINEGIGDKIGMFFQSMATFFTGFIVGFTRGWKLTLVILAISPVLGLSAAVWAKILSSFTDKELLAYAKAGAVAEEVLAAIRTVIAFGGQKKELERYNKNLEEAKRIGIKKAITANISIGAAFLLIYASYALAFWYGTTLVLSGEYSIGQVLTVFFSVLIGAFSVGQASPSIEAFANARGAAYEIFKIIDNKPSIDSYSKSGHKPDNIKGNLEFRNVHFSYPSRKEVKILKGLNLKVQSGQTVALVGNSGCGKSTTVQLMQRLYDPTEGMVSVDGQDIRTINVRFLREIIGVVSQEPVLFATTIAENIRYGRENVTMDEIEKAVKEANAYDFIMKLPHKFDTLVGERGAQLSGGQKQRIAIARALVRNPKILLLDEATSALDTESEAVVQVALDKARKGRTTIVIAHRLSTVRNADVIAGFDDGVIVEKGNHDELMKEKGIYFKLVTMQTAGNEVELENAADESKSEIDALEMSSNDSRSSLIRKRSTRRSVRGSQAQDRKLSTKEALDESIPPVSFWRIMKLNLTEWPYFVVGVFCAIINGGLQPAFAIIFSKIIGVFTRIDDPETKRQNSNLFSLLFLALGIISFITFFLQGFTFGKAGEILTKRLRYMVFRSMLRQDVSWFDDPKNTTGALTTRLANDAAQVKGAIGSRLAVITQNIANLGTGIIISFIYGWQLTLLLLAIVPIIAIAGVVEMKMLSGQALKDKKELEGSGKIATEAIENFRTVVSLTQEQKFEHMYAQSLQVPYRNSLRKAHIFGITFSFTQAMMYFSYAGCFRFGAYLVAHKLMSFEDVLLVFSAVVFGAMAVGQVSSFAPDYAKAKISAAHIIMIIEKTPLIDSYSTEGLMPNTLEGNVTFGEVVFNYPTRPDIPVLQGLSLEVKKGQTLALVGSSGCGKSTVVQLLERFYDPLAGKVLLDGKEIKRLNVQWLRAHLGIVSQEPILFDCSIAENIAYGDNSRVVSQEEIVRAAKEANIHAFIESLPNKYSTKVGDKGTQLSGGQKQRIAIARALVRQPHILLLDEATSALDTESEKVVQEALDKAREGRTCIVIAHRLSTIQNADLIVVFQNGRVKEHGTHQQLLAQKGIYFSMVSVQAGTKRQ
Phosphatidylinositol 4,5-bisphosphate 3-kinase catalytic subunit alpha isoform, sequence (P42336 whole entry, canonical isoform): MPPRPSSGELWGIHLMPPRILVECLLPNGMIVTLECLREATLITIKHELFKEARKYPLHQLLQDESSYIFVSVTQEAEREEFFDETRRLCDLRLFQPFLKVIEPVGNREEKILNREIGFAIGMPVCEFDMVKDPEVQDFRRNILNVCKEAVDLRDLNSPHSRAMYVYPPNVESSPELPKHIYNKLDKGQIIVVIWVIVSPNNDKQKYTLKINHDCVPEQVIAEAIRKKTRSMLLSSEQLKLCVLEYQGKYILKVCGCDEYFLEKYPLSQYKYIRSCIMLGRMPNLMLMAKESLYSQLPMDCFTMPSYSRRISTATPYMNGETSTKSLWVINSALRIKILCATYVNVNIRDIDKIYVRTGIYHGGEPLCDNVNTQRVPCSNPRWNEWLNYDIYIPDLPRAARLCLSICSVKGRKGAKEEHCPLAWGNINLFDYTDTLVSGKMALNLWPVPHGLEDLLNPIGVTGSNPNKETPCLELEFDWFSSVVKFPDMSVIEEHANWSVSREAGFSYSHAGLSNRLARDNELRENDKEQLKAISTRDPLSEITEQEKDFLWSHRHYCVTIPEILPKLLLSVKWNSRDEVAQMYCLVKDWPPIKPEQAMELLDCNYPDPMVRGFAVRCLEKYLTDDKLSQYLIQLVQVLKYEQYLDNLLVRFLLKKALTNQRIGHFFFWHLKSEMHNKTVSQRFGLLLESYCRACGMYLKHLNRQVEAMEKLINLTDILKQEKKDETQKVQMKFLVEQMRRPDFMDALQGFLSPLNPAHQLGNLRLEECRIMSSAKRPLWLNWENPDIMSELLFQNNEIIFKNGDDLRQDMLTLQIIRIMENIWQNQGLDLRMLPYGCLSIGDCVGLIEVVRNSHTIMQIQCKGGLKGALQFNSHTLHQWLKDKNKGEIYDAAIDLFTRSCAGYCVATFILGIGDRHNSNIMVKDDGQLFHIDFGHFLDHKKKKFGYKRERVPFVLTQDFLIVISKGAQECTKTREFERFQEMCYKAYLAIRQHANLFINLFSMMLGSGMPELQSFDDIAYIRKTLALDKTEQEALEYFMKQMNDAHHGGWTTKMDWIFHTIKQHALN

With `C[C@@H]1COCCN1c1nc(-c2cnc(N)nc2C(F)F)nc2c1C[C@@H]1COCCN21`, the figures for the inhibition constant (Ki) in data set [1] and in data set [3] were 17 nM and 34 nM, respectively. Also, the IC50 in data set [2] is 119 nM.
Consider `C[C@@H]1COCCN1c1nc(-c2cnc(N)cc2C(F)F)nc2c1C[C@@H]1COCCN21`, for which the Ki in data set [1] was found to be 232 nM; in data set [3] it was 12 nM. In addition, the IC50 in data set [2] amounted to 67 nM; in data set [4], 253 nM.
Turning to `C[C@@H]1COCCN1c1nc(-c2ccc(N)nn2)nc2c1C[C@@H]1COCCN21`, the Ki in data set [1] amounted to 847 nM; in data set [3], 11 nM. Further, the results for the 50% inhibitory concentration (IC50) in data set [2] and in data set [4] were 84 nM and 162 nM, respectively.
For the compound `C[C@@H]1COCCN1c1nc(-c2nnc(N)s2)nc2c1C[C@@H]1COCCN21`, the Papp A→B at 1 µM in data set [5] is less than 60 ×10⁻⁶ cm/s. For the same compound, the Ki in data set [1] is 1550 nM; in data set [3] it was 8.2 nM. Moreover, the IC50 in data set [2] stood at 80 nM; in data set [4], 135 nM. For the same compound, the efflux ratio at 1 µM in data set [6] is greater than 20.
As for `C[C@@H]1COCCN1c1nc(-c2cnc(N)nc2C(F)(F)F)nc2c1C[C@@H]1COCCN21`, the values for the Ki in data set [1] and in data set [3] were 55 nM and 249 nM, respectively. Also, the IC50 is 694 nM in data set [2] and 446 nM in data set [4].
As for `C[C@@H]1COCCN1c1nc(-c2cnc(N)c(C(F)(F)F)c2)nc2c1C[C@@H]1COCCN21`, the Ki is greater than 20000 nM in data set [1] and 33 nM in data set [3]. Further, the half-maximal inhibitory concentration (IC50) turned out to be 348 nM in data set [2] and 549 nM in data set [4].
Turning to `C[C@@H]1COCCN1c1nc(-c2cnc(N)s2)nc2c1C[C@@H]1COCCN21`, the remaining at 1 h, 1 µM was 48% in data set [7] and 87% in data set [8]. In addition, the apical-to-basolateral permeability (Papp A→B) at 1 µM in data set [5] was less than 60 ×10⁻⁶ cm/s. Besides, the Ki is 2490 nM in data set [1] and 15 nM in data set [3]. Besides, the 50% inhibitory concentration (IC50) in data set [2] was determined as 102 nM; in data set [4], 157 nM. In addition, the efflux ratio at 1 µM in data set [6] is greater than 20.
Regarding `C[C@@H]1COCCN1c1nc(-c2cnc(N)cc2C(F)(F)F)nc2c1C[C@@H]1COCCN21`, the Ki in data set [1] turned out to be 272 nM; in data set [3] it was 118 nM. Further, the IC50 was determined as 776 nM in data set [2] and 1090 nM in data set [4].
As for `C[C@@H]1COCCN1c1nc(-c2nc(N)ns2)nc2c1C[C@@H]1COCCN21`, the figures for the inhibition constant Ki in data set [1] and in data set [3] were 806 nM and 58 nM, respectively. Besides, the concentration for half-maximal inhibition (IC50) in data set [2] stood at 261 nM; in data set [4] it was 512 nM.
`C[C@@H]1COCCN1c1nc(-c2cnc(N)cn2)nc2c1C[C@@H]1COCCN21`: the Papp A→B at 1 µM in data set [5] is less than 60 ×10⁻⁶ cm/s. In addition, the efflux ratio at 1 µM in data set [6] was greater than 20.

The values above are taken from ChEMBL document CHEMBL4732024, “Second-generation tricyclic pyrimido-pyrrolo-oxazine mTOR inhibitor with predicted blood-brain barrier permeability” (RSC Med Chem, 2021).
